DNMT1 inh = DNMT1 (human) enzyme inhibition; DNMT1 molecular beacon, Hinp1I cleavage, fluorescence; inhibition (reported as % activation of signal), % at 10 µM; AID 588458; 0.83% of 360,000 active; P26358; in the data active = inhibition above about 50%
Pemphigus Ab inh = inhibitors of pemphigus antibody binding to human desmoglein-3 | P32926 | DSG3-coupled beads, scFv-anti-DSG3-GFP binding, flow cytometry; hits give low values | binding (percent of control), % at 10 µM | 0.48% of 310,000 active | AID 588358;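 active = binding more than 3 SD below its plate's average and above zero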;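 also: hits lower antibody fragment binding to DSG3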
SUMO1-SIM PPI = modulators of human SUMO1-mediated protein-protein interactions. SUMO1 binding to a labelled peptide, TR-FRET, 1 h. inhibition, % at 20 µM. 0.33% of 360,000 active. AID 602429; in the data active = inhibition above about 37%
Target sequence (P63165 whole entry, looked up): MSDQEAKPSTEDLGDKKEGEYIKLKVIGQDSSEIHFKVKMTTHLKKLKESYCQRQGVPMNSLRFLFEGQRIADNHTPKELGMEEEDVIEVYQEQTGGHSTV
UHRF1 binding = UHRF1 methyl-DNA binding inhibition. UHRF1 binding to methylated oligo, TR-FRET. inhibition, % at 4.4 µM. 0.75% of 370,000 active. AID 687016; in the data active = inhibition above about 21%;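 also: UHRF1 SRA domain binding a hemimethylated CpG hairpin DNA probe; 0% = median of test compound wells and 100% = reference inhibitor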
HCV NS3 hel inh = inhibitors of Hepatitis C virus NS3 helicase; 0.56% of 290,000 active; NS3 helicase DNA unwinding, Cy5 molecular beacon fluorescence; inhibition, % at 10.9 µM;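 active = inhibition above the mean of all tested compounds plus 3 SD, set per campaign, cut at about 35% in these data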;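 also: 0% = DMSO wells and 100% = thioflavine S control wells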
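System: Hepatitis C virus NS3 helicase domain fragment enzyme | Reagent: Annealed dual-labelled DNA beacon duplex, ATP-started | Compound dosing: 10.9 µM single point, 0.8% DMSO | Incubation: 1 h reaction at 25 °C, ATP-initiated | Technique: Cy5 fluorescence | Evaluation: Percent inhibition from t60/t0 fluorescence ratio | Benchmarks: Low DMSO, high thioflavine S at 110 µM | Replication: Singlicate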
MBD2 inh = inhibitors of human MBD2 binding to methylated oligonucleotide | Q9UBB5 | TR-FRET | inhibition, % at 4.4 µM | 0.31% of 370,000 active | AID 686964; in the data active = inhibition above about 13%
Target sequence (Q9UBB5 whole entry, looked up): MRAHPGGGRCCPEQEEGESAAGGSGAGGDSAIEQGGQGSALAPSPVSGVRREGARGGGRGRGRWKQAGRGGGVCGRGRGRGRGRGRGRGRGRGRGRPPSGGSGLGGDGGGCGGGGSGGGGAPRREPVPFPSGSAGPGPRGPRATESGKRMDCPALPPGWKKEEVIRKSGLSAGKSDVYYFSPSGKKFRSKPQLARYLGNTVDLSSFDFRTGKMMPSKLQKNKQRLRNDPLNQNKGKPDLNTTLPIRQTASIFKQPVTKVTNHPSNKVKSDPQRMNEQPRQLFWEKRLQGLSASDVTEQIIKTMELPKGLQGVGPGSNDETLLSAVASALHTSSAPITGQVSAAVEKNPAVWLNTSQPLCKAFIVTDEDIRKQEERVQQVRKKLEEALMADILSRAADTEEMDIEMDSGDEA
The depositor's hits bear a star; . = no result given. Hits are enriched below; roughly 2.5% of the tested compounds scored in any of these assays.

SMILES | DNMT1 inh | Pemphigus Ab inh | SUMO1-SIM PPI | UHRF1 binding | HCV NS3 hel inh | MBD2 inh
Cc1ccc(-n2c(-c3ccncc3)nnc2-c2cccs2)cc1 | 0.6 | -8.5* | 0.1 | 1.4 | 15.2 | 0.3
CCc1ccc(CNC(=O)C2CCN(S(=O)(=O)N3CCC(C)CC3)CC2)cc1 | -0.3 | 100.7 | 2.1 | -1.1 | -2.1 | -8.4
COc1cccc(OCc2cc(/C=N/Nc3ccc(C(=O)O)cc3)ccc2OC)c1 | -1.9 | 61.2* | 0.9 | 2.4 | 22.9 | 3.6
CCCCOc1ccc(Nc2cc(Cl)ccc2C(=O)O)cn1 | 5.6 | 98.6 | 9.4 | 21.7* | -20.8 | 12.0
Cc1ccc2nc(NC(=O)c3ccc4ncsc4c3)sc2c1 | -4.9 | -6.3* | -4.4 | -1.5 | 0.1 | 5.6
Fc1ccc(C2=NN(c3ccccc3)C(c3ccco3)C2)cc1 (stereo not given) | -6.7 | 100.2 | -10.8 | -1.2 | 1.1 | 7.0
COc1ccc(-c2nn(-c3ccccc3)cc2/C=C2/SC(=S)N(CCC(=O)O)C2=O)c(C)c1 | 11.8 | 98.3 | 24.1 | -0.9 | -28.9 | -0.3
O=c1nc(-c2ccccc2)c2ccccc2[nH]1 | 2.4 | 87.6* | -22.8 | 3.2 | 1.9 | 2.3
CN(C)c1cc[n+](CCC(=O)Nc2cccc([N+](=O)[O-])c2N)cc1 | 0.7 | 98.9 | -17.5 | -10.7 | 1.3 | -10.5
Cn1cccc1C(=O)N1CCN(S(=O)(=O)c2ccc(Br)s2)CC1 | . | . | . | -0.9 | . | -1.3
O=c1cc[nH]c(=O)[nH]1 | -0.7 | 109.3 | 3.1 | -0.6 | . | -4.6
C/C(=C\CNc1ncnc2nc[nH]c12)CO | 2.2 | 98.1 | 4.9 | -0.4 | . | -2.2
O=C1C(Nc2ccccc2)=C/C(=N/S(=O)(=O)c2cccs2)c2ccccc21 | 67.7* | 106.4 | 31.9 | . | 5.8 | .
Cn1c(CCN2CCN(c3ccccc3)CC2)nc2cc(NC(=O)c3ccco3)ccc21 | -2.4 | 105.3 | 0.5 | 0.0 | -8.3 | -2.7
COc1ccc(-c2nc3c(C)cc(Br)cn3c2CC(C)(C)C)cc1OC | 3.9 | . | 2.7 | 20.6 | . | 8.0
COc1ccc(Cn2c(C)nc3c(c2=O)c2nc4ccccc4nc2n3Cc2ccco2)cc1 | 96.1* | 90.7 | 68.8* | 17.5 | . | 17.8*
O=C(NCC1CCCO1)c1cccc(NC(=O)c2cccs2)c1 (stereo not given) | 2.1 | . | 4.1 | 0.7 | 9.4 | -3.5
O=C(CSc1nnc(CNC(=O)c2ccccc2F)o1)NC1CCCCC1 | 3.7 | 99.1 | 37.5* | -1.2 | -3.7 | -0.6
CCSCC(C)(C)n1[nH]c2ccccc2c1=O | 4.6 | 100.0 | 32.3 | 1.2 | . | -5.7
Nc1ccc2nc(CCCCCCc3nc4ccc(N)cc4[nH]3)[nH]c2c1 | -14.6 | 65.0* | 0.4 | -1.1 | -41.2 | -1.1
O=C1Cc2ccccc2C(=O)N1c1ccc(F)cc1Cl | -8.9 | 112.8 | 3.5 | 36.6* | 10.1 | 12.7
CN(C)c1cccc(CNC(=O)c2ccc3nc([C@@H]4O[C@H](CO)[C@H](O)[C@H](O)[C@H]4O)[nH]c3c2)c1 | 1.7 | . | 1.4 | 81.0* | . | 0.7
CC(C)CNC1CS(=O)(=O)CC1O (stereo not given) | 2.5 | 96.2 | -1.6 | 21.9* | -3.5 | -0.8
Cc1ccc(S(=O)(=O)/N=C2\C=C(Nc3cccc(C(=O)O)c3)C(=O)c3ccccc32)cc1 | 59.9* | 106.6 | 38.8 | 6.6 | -11.3 | -2.8
CCOc1cccc(CNc2ccc(O)cc2)c1OCc1ccccc1Cl | -46.2 | 93.8 | 44.4* | -0.6 | 12.5 | -3.7
SMILES | DNMT1 inh | Pemphigus Ab inh | SUMO1-SIM PPI | UHRF1 binding | HCV NS3 hel inh | MBD2 inh
C[C@@H]1COc2cc(N3CCCC3)ccc2S(=O)(=O)N1 | . | . | . | 21.3* | . | 6.1
Cc1ccc(NC(=O)C2CCN(S(=O)(=O)c3cccs3)CC2)cc1 | -2.2 | 115.0 | 1.8 | -2.7 | -7.3 | -7.2
Cc1ccc(S(=O)(=O)c2cc3c(=O)n4ccccc4nc3n(Cc3ccco3)c2=N)cc1C | . | . | . | -0.2 | 19.0 | -0.7
COC(=O)c1ccc2nc(-c3ccc(OC)c(OC)c3)c(Cc3ccccc3OC)n2c1 | -15.5 | . | 2.6 | 22.7* | . | 7.7
N#C/C(=C\c1ccc(O)c([N+](=O)[O-])c1)c1nc2ccccc2s1 | 4.5 | 95.7 | 2.7 | 26.0* | 24.0 | 0.0
COc1ccc(-c2c[n+]3c4n2CCCCC4=C(c2ccc(Br)cc2)C3)cc1 | 35.0 | 100.5 | -5.8 | 0.3 | -82.9 | -3.9
CCOc1ccc(NC(=O)N2CCC(C(=O)c3ccc(F)cc3)CC2)cc1 | 0.3 | 100.1 | -2.4 | 21.5* | 12.3 | 7.7
